From ChEMBL document CHEMBL4043093, “2-Oxo-3, 4-dihydropyrimido[4, 5-d]pyrimidinyl derivatives as new irreversible pan fibroblast growth factor receptor (FGFR) inhibitors” (Eur J Med Chem, 2017)

Key:
[1] = test system: Phosphatidylinositol 4,5-bisphosphate 3-kinase catalytic subunit alpha isoform (Homo sapiens), P42336 [I800L]; experiment: Inhibition of human partial length PIK3CA I800L mutant (R108 to N1068 residues) expressed in HEK293 cells assessed as residual activity at 1000 nM after 30 mins by Kinomescan method relative to control; format: cell-based
Procedure, shortened: (§1)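 Single-point screen at a fixed 1 µM, run within a 456-kinase DiscoveRx KINOMEscan panel. Each kinase's read-out is Percent Control, i.e. signal relative to a control without compound. Hits were scored by a Percent Control < 35 cut-off, and an S(35) selectivity score was calculated across the non-mutant kinases.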

[2] = test system: Phosphatidylinositol 4,5-bisphosphate 3-kinase catalytic subunit alpha isoform (Homo sapiens), P42336 [M1043I]; experiment: Inhibition of human partial length PIK3CA M1043I mutant (R108 to N1068 residues) expressed in HEK293 cells assessed as residual activity at 1000 nM after 30 mins by Kinomescan method relative to control; format: cell-based; procedure, shortened: as §1
[3] = target: Dual specificity protein kinase CLK2 (Homo sapiens) (UniProt P49760); experiment: Inhibition of wild-type human partial length CLK2 (D144 to R498 residues) expressed in Escherichia coli BL21 assessed as residual activity at 1000 nM after 30 mins by Kinomescan method relative to control
[4] = target: cGMP-dependent protein kinase 2 (Homo sapiens) (UniProt Q13237); experiment: Inhibition of wild-type human partial length PRKG2 (S422 to F762 residues) expressed in HEK293 cells assessed as residual activity at 1000 nM after 30 mins by Kinomescan method relative to control; format: cell-based
[5] = target: Proto-oncogene tyrosine-protein kinase Src (Homo sapiens) (UniProt P12931); experiment: Inhibition of wild-type human partial length SRC (L240 to L536 residues) expressed in Escherichia coli BL21 assessed as residual activity at 1000 nM after 30 mins by Kinomescan method relative to control
[6] = target: Dual specificity mitogen-activated protein kinase kinase 4 (Homo sapiens) (UniProt P45985); experiment: Inhibition of wild-type human partial length MEK4 (S84 to D399 residues) expressed in HEK293 cells assessed as residual activity at 1000 nM after 30 mins by Kinomescan method relative to control; format: cell-based
[7] = target: 5'-AMP-activated protein kinase catalytic subunit alpha-1 (Homo sapiens) (UniProt Q13131); experiment: Inhibition of wild-type human partial length AMPK alpha1 (M1 to E306 residues) expressed in Escherichia coli BL21 assessed as residual activity at 1000 nM after 30 mins by Kinomescan method relative to control
[8] = target: TGF-beta receptor type-2 (Homo sapiens) (UniProt P37173); experiment: Inhibition of wild-type human partial length TGFBR2 (I218 to K567 residues) expressed in Escherichia coli BL21 assessed as residual activity at 1000 nM after 30 mins by Kinomescan method relative to control
[9] = target: Casein kinase II subunit alpha (Homo sapiens) (UniProt P68400); experiment: Inhibition of wild-type human full length CSNK2A1 (M1 to Q391 residues) expressed in HEK293 cells assessed as residual activity at 1000 nM after 30 mins by Kinomescan method relative to control; format: cell-based; procedure, shortened: as §1
[10] = target: Casein kinase I isoform alpha-like (Homo sapiens) (UniProt Q8N752); experiment: Inhibition of wild-type human full length CSNK1A1L (M1 to N337 residues) expressed in Escherichia coli BL21 assessed as residual activity at 1000 nM after 30 mins by Kinomescan method relative to control; procedure, shortened: as §1
[11] = target: Casein kinase I isoform delta (Homo sapiens) (UniProt P48730); experiment: Inhibition of wild-type human full length CSNK1D (M1 to K409 residues) expressed in Escherichia coli BL21 assessed as residual activity at 1000 nM after 30 mins by Kinomescan method relative to control; procedure, shortened: as §1
[12] = target: Serine/threonine-protein kinase OSR1 (Homo sapiens) (UniProt O95747); experiment: Inhibition of wild-type human full length OSR1 (M1 to S527 residues) expressed in HEK293 cells assessed as residual activity at 1000 nM after 30 mins by Kinomescan method relative to control; format: cell-based
Procedure, shortened: (§2)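 Single-concentration screen at 1 µM across a 456-kinase KINOMEscan panel. The read-out is Percent Control for each kinase.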

[13] = target: Serine/threonine-protein kinase MAK (Homo sapiens) (UniProt P20794); experiment: Inhibition of wild-type human partial length MAK (M1 to P314 residues) expressed in Escherichia coli BL21 assessed as residual activity at 1000 nM after 30 mins by Kinomescan method relative to control
[14] = target: Ribosomal protein S6 kinase alpha-2 (Homo sapiens) (UniProt Q15349); experiment: Inhibition of wild-type human partial length C-terminal RSK2 kinase domain 2 (V402 to S715 residues) expressed in HEK293 cells assessed as residual activity at 1000 nM after 30 mins by Kinomescan method relative to control; format: cell-based
[15] = target: Serine/threonine-protein kinase Sgk3 (Homo sapiens) (UniProt Q96BR1); experiment: Inhibition of wild-type human partial length SGK3 (M119 to L496 residues) expressed in HEK293 cells assessed as residual activity at 1000 nM after 30 mins by Kinomescan method relative to control; format: cell-based
[16] = target: Serine/threonine-protein kinase N1 (Homo sapiens) (UniProt Q16512); experiment: Inhibition of wild-type human partial length PKN1 (E598 to C948 residues) expressed in Escherichia coli BL21 assessed as residual activity at 1000 nM after 30 mins by Kinomescan method relative to control
[17] = target: Serine/threonine-protein kinase D1 (Homo sapiens) (UniProt Q15139); experiment: Inhibition of wild-type human partial length PRKD1 (G551 to E870 residues) expressed in Escherichia coli BL21 assessed as residual activity at 1000 nM after 30 mins by Kinomescan method relative to control
[18] = target: Non-receptor tyrosine-protein kinase TYK2 (Homo sapiens) (UniProt P29597); experiment: Inhibition of wild-type human partial length TYK2 JH1 catalytic domain (V877 to C1187 residues) expressed in HEK293 cells assessed as residual activity at 1000 nM after 30 mins by Kinomescan method relative to control; format: cell-based
[19] = target: Serine/threonine-protein kinase Nek7 (Homo sapiens) (UniProt Q8TDX7); experiment: Inhibition of wild-type human full length NEK7 (M1 to S302 residues) expressed in Escherichia coli BL21 assessed as residual activity at 1000 nM after 30 mins by Kinomescan method relative to control; procedure, shortened: as §2
[20] = target: Serine/threonine-protein kinase 33 (Homo sapiens) (UniProt Q9BYT3); experiment: Inhibition of wild-type human full length STK33 (M1 to L514 residues) expressed in Escherichia coli BL21 assessed as residual activity at 1000 nM after 30 mins by Kinomescan method relative to control
[21] = target: Tyrosine-protein kinase Fer (Homo sapiens) (UniProt P16591); experiment: Inhibition of wild-type human partial length FER (S542 to T822 residues) expressed in Escherichia coli BL21 assessed as residual activity at 1000 nM after 30 mins by Kinomescan method relative to control
Tyrosine-protein kinase Fer (Homo sapiens), sequence (P16591 whole entry, looked up, the tested form may be a part): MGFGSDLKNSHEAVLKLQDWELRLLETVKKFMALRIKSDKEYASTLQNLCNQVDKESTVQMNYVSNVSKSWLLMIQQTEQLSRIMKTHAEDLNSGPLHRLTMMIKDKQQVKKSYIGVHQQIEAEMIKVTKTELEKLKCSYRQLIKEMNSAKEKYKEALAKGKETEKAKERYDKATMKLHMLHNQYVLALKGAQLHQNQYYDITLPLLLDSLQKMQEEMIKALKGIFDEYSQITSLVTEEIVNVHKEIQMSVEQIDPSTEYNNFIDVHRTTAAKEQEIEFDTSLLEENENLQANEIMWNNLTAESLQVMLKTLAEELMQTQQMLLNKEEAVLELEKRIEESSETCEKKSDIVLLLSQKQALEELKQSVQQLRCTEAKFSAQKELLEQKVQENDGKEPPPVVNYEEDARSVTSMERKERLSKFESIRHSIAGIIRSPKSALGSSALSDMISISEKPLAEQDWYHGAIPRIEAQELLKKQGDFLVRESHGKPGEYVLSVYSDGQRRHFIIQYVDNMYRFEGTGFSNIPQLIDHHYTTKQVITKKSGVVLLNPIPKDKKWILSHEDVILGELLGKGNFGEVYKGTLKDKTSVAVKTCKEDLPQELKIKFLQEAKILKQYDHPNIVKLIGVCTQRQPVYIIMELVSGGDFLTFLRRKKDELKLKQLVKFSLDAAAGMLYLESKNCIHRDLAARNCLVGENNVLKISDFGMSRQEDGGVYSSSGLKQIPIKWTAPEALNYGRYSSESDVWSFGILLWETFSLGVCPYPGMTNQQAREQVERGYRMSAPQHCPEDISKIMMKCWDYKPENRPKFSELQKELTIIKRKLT

Serine/threonine-protein kinase OSR1 (Homo sapiens), sequence (O95747 2-527 limits assumed): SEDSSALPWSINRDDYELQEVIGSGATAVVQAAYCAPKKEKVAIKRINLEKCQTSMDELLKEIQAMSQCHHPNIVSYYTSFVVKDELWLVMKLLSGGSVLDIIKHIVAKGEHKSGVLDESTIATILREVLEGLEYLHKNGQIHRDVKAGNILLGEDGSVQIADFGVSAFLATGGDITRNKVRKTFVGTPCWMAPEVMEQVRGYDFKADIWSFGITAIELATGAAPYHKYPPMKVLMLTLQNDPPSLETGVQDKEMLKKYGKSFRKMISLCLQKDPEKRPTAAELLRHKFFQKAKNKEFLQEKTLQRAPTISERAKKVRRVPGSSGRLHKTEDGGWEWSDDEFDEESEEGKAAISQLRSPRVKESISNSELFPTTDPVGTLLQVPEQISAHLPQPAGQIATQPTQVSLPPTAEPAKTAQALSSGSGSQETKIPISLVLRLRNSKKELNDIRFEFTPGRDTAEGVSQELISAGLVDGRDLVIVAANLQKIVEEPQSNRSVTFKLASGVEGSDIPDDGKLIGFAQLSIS
Casein kinase I isoform delta (Homo sapiens), sequence (P48730 whole entry, looked up, the tested form may be a part, canonical isoform): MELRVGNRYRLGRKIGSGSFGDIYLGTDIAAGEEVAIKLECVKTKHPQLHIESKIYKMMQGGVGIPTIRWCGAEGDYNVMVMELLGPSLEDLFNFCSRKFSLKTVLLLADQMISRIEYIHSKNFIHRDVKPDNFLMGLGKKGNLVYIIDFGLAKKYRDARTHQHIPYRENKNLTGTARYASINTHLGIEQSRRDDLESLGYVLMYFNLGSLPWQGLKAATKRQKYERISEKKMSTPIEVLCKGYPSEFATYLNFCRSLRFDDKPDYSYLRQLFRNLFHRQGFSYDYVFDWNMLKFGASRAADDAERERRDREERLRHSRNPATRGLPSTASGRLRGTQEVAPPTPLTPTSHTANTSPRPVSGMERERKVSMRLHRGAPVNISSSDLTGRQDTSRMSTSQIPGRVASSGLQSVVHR
Casein kinase I isoform alpha-like (Homo sapiens), sequence (Q8N752 whole entry, the tested form may be a part, canonical isoform): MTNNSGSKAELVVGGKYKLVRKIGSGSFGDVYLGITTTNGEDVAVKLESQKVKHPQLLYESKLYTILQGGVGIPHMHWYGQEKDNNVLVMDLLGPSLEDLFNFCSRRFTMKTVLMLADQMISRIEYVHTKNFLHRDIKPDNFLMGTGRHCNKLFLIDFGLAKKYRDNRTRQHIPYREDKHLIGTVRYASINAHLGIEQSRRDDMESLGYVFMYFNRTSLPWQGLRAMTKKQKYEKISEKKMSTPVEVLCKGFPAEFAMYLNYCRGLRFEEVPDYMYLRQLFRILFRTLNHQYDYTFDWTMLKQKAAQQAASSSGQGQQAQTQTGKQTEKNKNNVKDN
TGF-beta receptor type-2 (Homo sapiens), sequence (P37173 whole entry, the tested form may be a part): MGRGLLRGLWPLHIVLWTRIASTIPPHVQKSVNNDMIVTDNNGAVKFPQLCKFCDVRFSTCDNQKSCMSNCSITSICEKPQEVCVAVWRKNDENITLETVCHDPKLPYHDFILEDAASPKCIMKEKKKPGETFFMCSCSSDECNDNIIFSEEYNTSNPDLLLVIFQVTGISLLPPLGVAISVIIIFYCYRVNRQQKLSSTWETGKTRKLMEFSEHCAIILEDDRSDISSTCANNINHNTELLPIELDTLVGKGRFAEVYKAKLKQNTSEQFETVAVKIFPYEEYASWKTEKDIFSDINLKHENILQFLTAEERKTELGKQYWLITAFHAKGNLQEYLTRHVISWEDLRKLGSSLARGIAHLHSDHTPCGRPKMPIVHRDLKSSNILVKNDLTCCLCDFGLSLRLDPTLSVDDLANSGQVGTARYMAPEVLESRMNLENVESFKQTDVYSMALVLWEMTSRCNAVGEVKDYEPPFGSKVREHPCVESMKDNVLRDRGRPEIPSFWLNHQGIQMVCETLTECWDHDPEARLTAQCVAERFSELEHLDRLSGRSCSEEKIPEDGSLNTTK
Dual specificity protein kinase CLK2 (Homo sapiens), sequence (P49760 whole entry, looked up, the tested form may be a part): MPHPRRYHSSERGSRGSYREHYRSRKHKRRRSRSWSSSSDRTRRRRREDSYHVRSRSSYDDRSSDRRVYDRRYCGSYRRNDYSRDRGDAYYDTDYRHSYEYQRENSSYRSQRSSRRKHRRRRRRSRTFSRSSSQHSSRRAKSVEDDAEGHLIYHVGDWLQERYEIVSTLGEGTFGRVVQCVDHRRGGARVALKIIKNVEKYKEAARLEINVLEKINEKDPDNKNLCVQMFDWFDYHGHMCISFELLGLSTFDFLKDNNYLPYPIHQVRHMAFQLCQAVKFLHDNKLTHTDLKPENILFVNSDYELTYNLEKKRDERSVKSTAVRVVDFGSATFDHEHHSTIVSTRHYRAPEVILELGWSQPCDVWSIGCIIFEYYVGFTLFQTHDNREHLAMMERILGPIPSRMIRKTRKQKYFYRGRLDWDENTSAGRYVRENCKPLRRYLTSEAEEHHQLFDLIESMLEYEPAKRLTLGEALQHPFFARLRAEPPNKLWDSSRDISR
Serine/threonine-protein kinase Nek7 (Homo sapiens), sequence (Q8TDX7 whole entry, looked up, the tested form may be a part): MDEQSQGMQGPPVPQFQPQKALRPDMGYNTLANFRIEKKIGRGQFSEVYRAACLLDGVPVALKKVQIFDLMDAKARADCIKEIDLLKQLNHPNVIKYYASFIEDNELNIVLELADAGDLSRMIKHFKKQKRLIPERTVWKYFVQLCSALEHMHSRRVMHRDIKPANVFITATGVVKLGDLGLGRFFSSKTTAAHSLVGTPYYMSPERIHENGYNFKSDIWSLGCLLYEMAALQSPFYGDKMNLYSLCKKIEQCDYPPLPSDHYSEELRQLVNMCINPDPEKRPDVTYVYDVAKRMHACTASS
Serine/threonine-protein kinase Sgk3 (Homo sapiens), sequence (Q96BR1 whole entry, the tested form may be a part): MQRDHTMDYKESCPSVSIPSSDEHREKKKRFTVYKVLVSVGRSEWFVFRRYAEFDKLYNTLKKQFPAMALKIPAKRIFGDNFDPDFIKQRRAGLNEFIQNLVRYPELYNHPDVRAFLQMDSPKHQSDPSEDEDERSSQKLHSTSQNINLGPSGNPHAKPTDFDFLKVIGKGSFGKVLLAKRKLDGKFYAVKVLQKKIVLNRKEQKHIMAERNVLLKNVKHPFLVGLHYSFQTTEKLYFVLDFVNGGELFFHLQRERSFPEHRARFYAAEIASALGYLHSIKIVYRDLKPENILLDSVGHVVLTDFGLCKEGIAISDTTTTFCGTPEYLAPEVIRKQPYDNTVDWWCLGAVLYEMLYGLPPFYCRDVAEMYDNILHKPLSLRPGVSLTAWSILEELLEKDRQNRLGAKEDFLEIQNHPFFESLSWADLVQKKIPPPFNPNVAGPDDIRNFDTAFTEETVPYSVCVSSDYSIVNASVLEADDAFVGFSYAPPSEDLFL
Ribosomal protein S6 kinase alpha-2 (Homo sapiens), sequence (Q15349 whole entry, the tested form may be a part): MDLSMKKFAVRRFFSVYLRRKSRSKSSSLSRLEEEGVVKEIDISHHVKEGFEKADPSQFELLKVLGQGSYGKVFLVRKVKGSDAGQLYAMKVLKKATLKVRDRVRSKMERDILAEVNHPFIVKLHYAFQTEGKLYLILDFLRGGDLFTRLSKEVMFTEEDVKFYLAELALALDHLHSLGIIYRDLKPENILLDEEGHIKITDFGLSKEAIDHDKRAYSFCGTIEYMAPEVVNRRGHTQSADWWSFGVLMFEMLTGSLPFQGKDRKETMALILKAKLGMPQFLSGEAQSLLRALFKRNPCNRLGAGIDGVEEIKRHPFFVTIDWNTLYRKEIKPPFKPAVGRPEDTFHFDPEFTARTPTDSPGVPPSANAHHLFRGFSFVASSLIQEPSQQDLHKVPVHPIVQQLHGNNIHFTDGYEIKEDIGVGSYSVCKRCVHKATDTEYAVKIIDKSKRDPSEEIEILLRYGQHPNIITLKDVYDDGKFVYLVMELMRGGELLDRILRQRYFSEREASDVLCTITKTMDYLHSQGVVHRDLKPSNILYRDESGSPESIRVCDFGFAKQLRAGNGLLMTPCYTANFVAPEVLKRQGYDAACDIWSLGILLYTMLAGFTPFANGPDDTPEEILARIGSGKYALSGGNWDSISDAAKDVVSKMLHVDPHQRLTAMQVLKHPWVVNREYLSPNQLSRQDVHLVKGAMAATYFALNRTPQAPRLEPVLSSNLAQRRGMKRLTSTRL

Q: What does the source list for `COc1cc(OC)c(Cl)c(N2Cc3cnc(Nc4ccc(F)cc4)nc3N(C3CCN(C(=O)/C=C/CN(C)C)CC3)C2=O)c1Cl`?
A: Activity [1]: 83%; Activity [2]: 95%; Activity [3]: 100%; Activity [4]: 100%; Activity [5]: 11%; Activity [6]: 100%; Activity [7]: 96%; Activity [8]: 91%; Activity [9]: 100%; Activity [10]: 100%; Activity [11]: 96%; Activity [12]: 100%; Activity [13]: 100%; Activity [14]: 96%; Activity [15]: 87%; Activity [16]: 92%; Activity [17]: 73%; Activity [18]: 83%; Activity [19]: 100%; Activity [20]: 100%; Activity [21]: 67%
